According to ChEMBL document CHEMBL5058577, “EUbOPEN Chemogenomics Library 2 (Multiplex)” (2022):

Test system: U2OS
Assay: Multiplex assay against U2OS
Type: toxicity, cell-based
Conditions: human
Procedure, shortened: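 Live cells were stained at seeding with Hoechst33342, BioTracker Green Microtubule Cytoskeleton Dye, MitoTracker Red and Annexin V Alexa Fluor 680, then imaged on a CQ1 microscope at 37°C and 5% CO2 after compound addition. CellPathfinder machine-learning gating split cells into Hoechst high-intensity objects or normal cells. Normal cells were split into healthy, pyknosed or fragmented nuclei, and pyknosed cells into mitotic or apoptotic. Tubulin, mitochondrial-mass and membrane-permeability phenotypes are per cents of healthy-nucleus cells.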

[1] = 12 h, 1 µM, compound concentration 1 uM, replicate 1
[2] = 12 h, 1 µM, compound concentration 1 uM, replicate 2
[3] = 12 h, 10 µM, compound concentration 10 uM, replicate 1
[4] = 12 h, 10 µM, compound concentration 10 uM, replicate 2
[5] = 24 h, 1 µM, compound concentration 1 uM, replicate 1
[6] = 24 h, 1 µM, compound concentration 1 uM, replicate 2
[7] = 24 h, 10 µM, compound concentration 10 uM, replicate 1
[8] = 24 h, 10 µM, compound concentration 10 uM, replicate 2
[9] = 48 h, 1 µM, compound concentration 1 uM, replicate 1
[10] = 48 h, 1 µM, compound concentration 1 uM, replicate 2
[11] = 48 h, 10 µM, compound concentration 10 uM, replicate 1
[12] = 48 h, 10 µM, compound concentration 10 uM, replicate 2

## COCCn1c(C)c(C)s/c1=N\C(=O)C1C(C)(C)C1(C)C
[1]
  Population Apoptotic (%): 88%
  Population Fragmented Nuclei (%): 24%
  Population Healthy Nuclei (%): 69%
  Population Hoechst High Intensity Objects (%): 0%
  Population Membrane Permeable-Phenotype (%): 8%
  Population Mitochondria Different-Phenotype (%): 1%
  Population Mitotic Cells (%): 11%
  Population Normal (%): 99%
  Population Pyknosed Nuclei (%): 6%
  Population Tubulin-Different-Phenotype (%): 3%
  Total Cell Count: 271
[2]
  Population Apoptotic (%): 71%
  Population Fragmented Nuclei (%): 20%
  Population Healthy Nuclei (%): 74%
  Population Membrane Permeable-Phenotype (%): 11%
  Population Mitochondria Different-Phenotype (%): 3%
  Population Mitotic Cells (%): 28%
  Population Normal (%): 100%
  Population Pyknosed Nuclei (%): 5%
  Population Tubulin-Different-Phenotype (%): 5%
  Total Cell Count: 135
[3]
  Population Apoptotic (%): 73%
  Population Fragmented Nuclei (%): 33%
  Population Healthy Nuclei (%): 52%
  Population Hoechst High Intensity Objects (%): 2%
  Population Membrane Permeable-Phenotype (%): 10%
  Population Mitochondria Different-Phenotype (%): 4%
  Population Mitotic Cells (%): 26%
  Population Normal (%): 97%
  Population Pyknosed Nuclei (%): 13%
  Population Tubulin-Different-Phenotype (%): 5%
  Total Cell Count: 220
[4]
  Population Apoptotic (%): 80%
  Population Fragmented Nuclei (%): 20%
  Population Healthy Nuclei (%): 68%
  Population Hoechst High Intensity Objects (%): 0%
  Population Membrane Permeable-Phenotype (%): 9%
  Population Mitochondria Different-Phenotype (%): 3%
  Population Mitotic Cells (%): 20%
  Population Normal (%): 100%
  Population Pyknosed Nuclei (%): 11%
  Population Tubulin-Different-Phenotype (%): 4%
  Total Cell Count: 135
[5]
  Population Apoptotic (%): 89%
  Population Fragmented Nuclei (%): 18%
  Population Healthy Nuclei (%): 75%
  Population Hoechst High Intensity Objects (%): 0%
  Population Membrane Permeable-Phenotype (%): 5%
  Population Mitochondria Different-Phenotype (%): 3%
  Population Mitotic Cells (%): 10%
  Population Normal (%): 99%
  Population Pyknosed Nuclei (%): 6%
  Population Tubulin-Different-Phenotype (%): 2%
  Total Cell Count: 314
[6]
  Population Apoptotic (%): 83%
  Population Healthy Nuclei (%): 77%
  Population Membrane Permeable-Phenotype (%): 9%
  Population Mitotic Cells (%): 16%
  Population Pyknosed Nuclei (%): 3%
  Population Tubulin-Different-Phenotype (%): 4%
  Total Cell Count: 157
[7]
  Population Apoptotic (%): 80%
  Population Fragmented Nuclei (%): 28%
  Population Healthy Nuclei (%): 58%
  Population Hoechst High Intensity Objects (%): 1%
  Population Membrane Permeable-Phenotype (%): 8%
  Population Mitochondria Different-Phenotype (%): 8%
  Population Mitotic Cells (%): 19%
  Population Normal (%): 98%
  Population Pyknosed Nuclei (%): 12%
  Population Tubulin-Different-Phenotype (%): 2%
  Total Cell Count: 257
[8]
  Population Apoptotic (%): 88%
  Population Fragmented Nuclei (%): 21%
  Population Healthy Nuclei (%): 66%
  Population Membrane Permeable-Phenotype (%): 10%
  Population Mitochondria Different-Phenotype (%): 1%
  Population Mitotic Cells (%): 11%
  Population Tubulin-Different-Phenotype (%): 9%
  Total Cell Count: 141
[9]
  Population Apoptotic (%): 94%
  Population Fragmented Nuclei (%): 12%
  Population Healthy Nuclei (%): 79%
  Population Hoechst High Intensity Objects (%): 1%
  Population Membrane Permeable-Phenotype (%): 5%
  Population Mitochondria Different-Phenotype (%): 2%
  Population Mitotic Cells (%): 5%
  Population Normal (%): 98%
  Population Pyknosed Nuclei (%): 8%
  Population Tubulin-Different-Phenotype (%): 4%
  Total Cell Count: 459
[10]
  Population Apoptotic (%): 100%
  Population Fragmented Nuclei (%): 15%
  Population Membrane Permeable-Phenotype (%): 9%
  Population Mitochondria Different-Phenotype (%): 1%
  Population Mitotic Cells (%): 0%
  Population Pyknosed Nuclei (%): 4%
  Population Tubulin-Different-Phenotype (%): 5%
  Total Cell Count: 218
[11]
  Population Apoptotic (%): 81%
  Population Fragmented Nuclei (%): 22%
  Population Healthy Nuclei (%): 62%
  Population Hoechst High Intensity Objects (%): 2%
  Population Membrane Permeable-Phenotype (%): 11%
  Population Mitochondria Different-Phenotype (%): 4%
  Population Mitotic Cells (%): 18%
  Population Normal (%): 97%
  Population Pyknosed Nuclei (%): 14%
  Population Tubulin-Different-Phenotype (%): 5%
  Total Cell Count: 305
[12]
  Population Apoptotic (%): 96%
  Population Fragmented Nuclei (%): 15%
  Population Healthy Nuclei (%): 71%
  Population Hoechst High Intensity Objects (%): 1%
  Population Membrane Permeable-Phenotype (%): 4%
  Population Mitotic Cells (%): 4%
  Population Normal (%): 98%
  Population Pyknosed Nuclei (%): 12%
  Population Tubulin-Different-Phenotype (%): 2%
  Total Cell Count: 206
